In one assay the test system is Escherichia coli. Put plainly: Antibacterial activity against Escherichia coli PTCC 1338 after 24 hrs by microplate alamar blue assay. It counts as functional. The conditions noted are these: PTCC 1338, 24 h. The procedure, abridged: (§1)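 Bacteria from Persian type culture collection grown in Mueller–Hinton broth. Inoculum suspensions adjusted to 0.5 McFarland, final inoculum 1.5 ×10⁴. Compounds dissolved in DMSO, serially diluted twofold across the 8–512 range in 96-well plates, Alamar Blue added, sealed plates incubated 24 h at 37 °C. MIC is the lowest concentration preventing the blue-to-pink colour change. Ciprofloxacin was the reference drug.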
A general note: Resazurin is reduced to fluorescent resorufin, in cell work by metabolically active cells.

Assay [1] concerns Salmonella enterica subsp. enterica. The experiment in a line: Antibacterial activity against Salmonella enteritidis PTCC 1091 after 24 hrs by microplate alamar blue assay. Type of assay: functional, Salmonella enterica subsp. enterica serovar Enteritidis. To be noted: PTCC 1091, 24 h. In outline: as §1
The next assay concerns Pseudomonas aeruginosa. Put plainly: Antibacterial activity against Pseudomonas aeruginosa PTCC 1074 after 24 hrs by microplate alamar blue assay. It counts as functional. The conditions noted are these: for MIC: Pseudomonas aeruginosa, PTCC 1074, 24 h. The procedure, abridged:
as §1

A further assay relates to Staphylococcus aureus. The experiment in a line: Antibacterial activity against Staphylococcus aureus PTCC 1337 after 24 hrs by microplate alamar blue assay. To be noted: for MIC: Staphylococcus aureus, PTCC 1337, 24 h. It counts as functional. The procedure, abridged:
as §1

The next assay concerns Listeria monocytogenes. Put plainly: Antibacterial activity against Listeria monocytogenes PTCC 1165 after 24 hrs by microplate alamar blue assay. The conditions noted are these: PTCC 1165, 24 h. It counts as functional. The procedure, abridged:
as §1

In another assay the test system is Bacillus subtilis. Put plainly: Antibacterial activity against Bacillus subtilis PTCC 1023 after 24 hrs by microplate alamar blue assay. The conditions noted are these: PTCC 1023, 24 h. Type of assay: functional. In outline:
as §1

In a further assay the test system is Candida albicans. Put plainly: Antifungal activity against Candida albicans PTCC 5027 after 48 hrs by microplate alamar blue assay. To be noted: for MIC: Candida albicans, PTCC 5027, 48 h. Type of assay: functional. In outline:
(§2)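 Fungi from Persian type culture collection, tested in RPMI 1640 buffered with MOPS at pH 7.0. Final inoculum 1.5 ×10⁵. Compounds in DMSO, twofold serial dilutions over 8–512 in 96-well plates with Alamar Blue, incubated 48 h at 25 °C. MIC is the lowest concentration blocking the blue-to-pink shift. Ketoconazole was the reference agent.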

The next assay deals with Aspergillus niger. The experiment in a line: Antifungal activity against Aspergillus niger 5021 after 48 hrs by microplate alamar blue assay. The conditions noted are these: Aspergillus niger, 5021, 48 h. Type of assay: functional. The procedure, abridged:
as §2

Another assay relates to Aspergillus flavus. Put plainly: Antifungal activity against Aspergillus flavus PTCC 5003 after 48 hrs by microplate alamar blue assay. To be noted: PTCC 5003, 48 h. It counts as functional. The procedure, abridged: as §2

Values after ≈ are worked out from the molar mass of the structure shown. A value given as a limit tells only on which side of the number the result lay.

These results are taken from ChEMBL document CHEMBL1137743, “Synthesis, antimicrobial evaluation and QSAR study of some 3-hydroxypyridine-4-one and 3-hydroxypyran-4-one derivatives” (2009).

What is called MIC is the smallest concentration in the dilution series that meets the test's criterion for growth inhibition. Higher therefore signals a less susceptible organism. Take `Cc1cc(=O)c(O)co1`: the minimal inhibitory concentration (MIC) against Escherichia coli is greater than 512 µg/mL; in assay [1], greater than 512 µg/mL; in the assay with Pseudomonas aeruginosa it was 256 µg/mL (≈ 2.03 mM); with Staphylococcus aureus, greater than 512 µg/mL; against Listeria monocytogenes, 512 µg/mL (≈ 4.06 mM); with Bacillus subtilis, greater than 512 µg/mL. The MIC in the assay on Candida albicans stood at 128 µg/mL (≈ 1.01 mM); in the assay with Aspergillus niger, 512 µg/mL (≈ 4.06 mM); in the assay with Aspergillus flavus, 512 µg/mL (≈ 4.06 mM). For the same compound, the entries for the “-logMIC” value in the assay on Pseudomonas aeruginosa, in the assay with Staphylococcus aureus and in the assay on Candida albicans were 3.59, 3.59 and 3.89, respectively.
Regarding `O=c1cc(CCl)occ1O`, the MIC (in the assay with Escherichia coli; in assay [1]; against Pseudomonas aeruginosa; against Staphylococcus aureus; against Listeria monocytogenes; with Bacillus subtilis) was greater than 512 µg/mL in each case. The MIC in the assay with Candida albicans amounted to 512 µg/mL (≈ 3.19 mM); with Aspergillus niger, 128 µg/mL (≈ 0.797 mM); against Aspergillus flavus it was 16 µg/mL (≈ 0.0997 mM). The “-logMIC” value was determined as 4.19 with Pseudomonas aeruginosa, 3.59 in the assay on Staphylococcus aureus and 3.89 in the assay with Candida albicans.
